Experimental data taken from ChEMBL document CHEMBL4765325, “Discovery of dihydropyrrolidones as novel inhibitors against influenza A virus” (Eur J Med Chem, 2020).

How the values were obtained:
[1] = Selectivity index, ratio of CC50 for dog MDCK cells to IC50 for antiviral activity against Influenza A virus (A/Puerto Rico/8/34(H1N1)) harboring NA H274Y mutant; assay type: toxicity; conditions: read-out: Ratio CC50/IC50
Outline: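 SI = CC50/IC50, both from MTT read-outs in MDCK cells in triplicate. Cytotoxicity: 2 × 10⁴ cells/well, overnight at 37 °C with 5% CO2, then compound at 1.56–400 µM for 48 h, MTT 4 h, DMSO, A570. Antiviral: cells infected 1 h, washed, then cultured 48 h in DMEM with TPCK and two-fold serial compound dilutions.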

Influenza A virus = assay: Antiviral activity against Influenza A virus (A/Puerto Rico/8/34(H1N1)) harboring NA H274Y mutant infected in dog MDCK cells assessed as reduction in virus-induced cytopathogenicity incubated for 48 hrs by microscopic analysis; assay type: functional, organism-based, A/Puerto Rico/8/1934(H1N1)
Outline: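 MDCK cells were infected with each IAV strain at 100TCID₅₀ for 1 h, then washed twice with PBS. They were cultured 48 h in DMEM with two-fold serial compound dilutions and 1 mg/ml TPCK. Antiviral activity was read by an MTT-based method, giving IC₅₀ from triplicate wells as mean SD.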

CCOC(=O)C1=C(Nc2ccc(C(F)(F)F)cc2)C(=O)N(c2ccc(C(F)(F)F)cc2)C1c1ccccc1 (configuration not stated) gave a selectivity ratio [1] of over 61.6 and an IC50 (Influenza A virus) of 6.48 µM.
